How the values were obtained:
[1] = Inhibition of melanogenesis in mouse B16-4A5 cells at 1 uM after 72 hrs by spectrophotometry; format: functional; details: B16-4A5, 72 h
[2] = Inhibition of melanogenesis in mouse B16-4A5 cells at 10 uM after 72 hrs by spectrophotometry; format: functional; details: B16-4A5, 72 h
[3] = Cytotoxicity against mouse B16-4A5 cells assessed as cell viability at 100 uM after 70 hrs by WST-8 assay
[4] = Inhibition of melanogenesis in mouse B16-4A5 cells at 3 uM after 72 hrs by spectrophotometry; format: functional; details: B16-4A5, 72 h
[5] = Inhibition of melanogenesis in mouse B16-4A5 cells after 72 hrs by spectrophotometry; format: functional, cell-based
[6] = Inhibition of melanogenesis in mouse B16-4A5 cells at 100 uM after 72 hrs by spectrophotometry; format: functional; details: B16-4A5, 72 h
[7] = Inhibition of melanogenesis in mouse B16-4A5 cells at 30 uM after 72 hrs by spectrophotometry; format: functional; details: B16-4A5, 72 h
[8] = Antimelanogenic activity in mouse B16-4A5 cells assessed as inhibition of tyrosinase mRNA expression at 3 uM after 72 hrs by RT-PCR analysis relative to beta-actin mRNA; format: functional
Procedure, shortened: (§1)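 B16 melanoma 4A5 cells seeded at 1.0 × 10^5 cells/well in 6-well plates, cultured 24 h, then exposed to test compound plus theophylline 1 mM for 72 h. Total RNA extracted; cDNA from 1 µg RNA; SYBR Green real-time PCR (95 °C 2 min; 40 cycles 95/58/72 °C, 30 s each) with gene-specific primers; relative quantification normalized to β-actin mRNA.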

[9] = Antimelanogenic activity in mouse B16-4A5 cells assessed as inhibition of tyrosinase mRNA expression at 30 uM after 72 hrs by RT-PCR analysis relative to beta-actin mRNA; format: functional; procedure, shortened: as §1
[10] = Antimelanogenic activity in mouse B16-4A5 cells assessed as inhibition of TRP2 mRNA expression at 3 uM after 72 hrs by RT-PCR analysis relative to beta-actin mRNA; format: functional; procedure, shortened: as §1
[11] = Antimelanogenic activity in mouse B16-4A5 cells assessed as inhibition of TRP1 mRNA expression at 10 uM after 72 hrs by RT-PCR analysis relative to beta-actin mRNA; format: functional; procedure, shortened: as §1
[12] = biological target: T1, Tyrosinase (Agaricus bisporus) (UniProt O42713); test: Inhibition of mushroom tyrosinase at 100 uM
T1 sequence (whole entry): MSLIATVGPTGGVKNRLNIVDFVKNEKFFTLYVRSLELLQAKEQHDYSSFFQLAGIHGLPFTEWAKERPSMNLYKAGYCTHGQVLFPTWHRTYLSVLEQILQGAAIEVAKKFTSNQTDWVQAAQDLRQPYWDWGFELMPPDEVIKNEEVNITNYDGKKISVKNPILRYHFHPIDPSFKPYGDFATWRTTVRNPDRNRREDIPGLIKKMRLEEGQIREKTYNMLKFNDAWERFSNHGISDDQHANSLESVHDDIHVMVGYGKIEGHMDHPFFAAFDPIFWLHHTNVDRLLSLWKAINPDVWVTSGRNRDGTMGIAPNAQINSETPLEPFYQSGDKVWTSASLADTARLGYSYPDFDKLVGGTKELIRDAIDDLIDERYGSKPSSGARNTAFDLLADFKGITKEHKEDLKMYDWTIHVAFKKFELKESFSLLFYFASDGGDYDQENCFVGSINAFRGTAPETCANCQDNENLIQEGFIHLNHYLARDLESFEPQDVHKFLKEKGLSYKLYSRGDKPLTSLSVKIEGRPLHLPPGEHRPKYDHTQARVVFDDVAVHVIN
Procedure, shortened: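 Enzyme mix: 70 µL L-DOPA (2.5 mM in phosphate buffer) as substrate plus 20 µL test solution (DMSO, final 0.1%). Reaction started with 120 µL mushroom tyrosinase (80.5 units/mL), run 5 min at 25 °C. Dopaquinone measured by absorbance at 405 nm (reference 655 nm). Inhibition % = (A−B)/A × 100 versus vehicle.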

[13] = Antimelanogenic activity in mouse B16-4A5 cells assessed as inhibition of TRP2 mRNA expression at 10 uM after 72 hrs by RT-PCR analysis relative to beta-actin mRNA; format: functional; procedure, shortened: as §1
[14] = Antimelanogenic activity in mouse B16-4A5 cells assessed as inhibition of TRP1 mRNA expression at 30 uM after 72 hrs by RT-PCR analysis relative to beta-actin mRNA; format: functional; procedure, shortened: as §1
[15] = Antimelanogenic activity in mouse B16-4A5 cells assessed as inhibition of TRP2 mRNA expression at 30 uM after 72 hrs by RT-PCR analysis relative to beta-actin mRNA; format: functional; procedure, shortened: as §1
[16] = Antimelanogenic activity in mouse B16-4A5 cells assessed as inhibition of TRP1 mRNA expression at 3 uM after 72 hrs by RT-PCR analysis relative to beta-actin mRNA; format: functional; procedure, shortened: as §1
[17] = Antimelanogenic activity in mouse B16-4A5 cells assessed as inhibition of tyrosinase mRNA expression at 10 uM after 72 hrs by RT-PCR analysis relative to beta-actin mRNA; format: functional; procedure, shortened: as §1

Structure (SMILES) | inhibition at 1 µM [1] [%] | inhibition at 10 µM [2] [%] | viability at 70 h, 100 µM [3] [%] | inhibition at 3 µM [4] [%] | IC50 [5] [µM] | inhibition at 100 µM [6] [%] | inhibition at 30 µM [7] [%] | fold change (FC) [8] | fold change (FC) [9] | fold change (FC) [10] | fold change (FC) [11] | inhibition [12] [%] | fold change (FC) [13] | fold change (FC) [14] | fold change (FC) [15] | fold change (FC) [16] | fold change (FC) [17]
COc1cc2c(cc1OC)C(Cc1ccc(O)cc1)N(C)CC2 (racemic) | 7.5 | 34 | 82 | 18.2 | 25.6 | 80.3 | 50.4 | – | – | – | – | – | – | – | – | – | –
COc1cc2c3c(c1OC)-c1ccccc1C[C@H]3[N+](C)([O-])CC2 (some centres not stated) | -4.8 | -0.1 | 82 | -3.2 | 43 | 88.4 | 33.7 | – | – | – | – | – | – | – | – | – | –
OC[C@H]1O[C@@H](Oc2ccc(O)cc2)[C@H](O)[C@@H](O)[C@@H]1O [ARBUTIN] | – | 10.6 | – | – | 174 | 38.1 | 20.4 | – | – | – | – | – | – | – | – | – | –
COc1cc2ccnc3c2c(c1OC)-c1ccccc1C3=O [LYSICAMINE] | 4.8 | -1.5 | 22.5 | 8.7 | – | – | 65.3 | – | – | – | – | – | – | – | – | – | –
COc1cc2c3c(c1OC)-c1ccccc1C[C@H]3NCC2 | 5.8 | 12.1 | 82 | 16.2 | 62.9 | 91.9 | 17.6 | – | – | – | – | – | – | – | – | – | –
COc1cc2c3c(c1)-c1ccccc1CC3N(C)CC2 (configuration not stated) | 39.1 | 76 | – | 54.7 | 2 | – | 82.5 | – | – | – | – | – | – | – | – | – | –
COc1cc2c3c(c1OC)C1(C=CC(=O)C=C1)C[C@H]3N(C)CC2 [PRONUCIFERINE] | 4 | 18.3 | 82 | 16.8 | 47.9 | 66.4 | 40.3 | – | – | – | – | – | – | – | – | – | –
COc1cc2c3c(c1OC)-c1ccccc1C[C@H]3N(C)CC2 [NUCIFERINE] | 11.5 | 32.1 | 46 | 16.5 | 15.8 | 89.3 | 72.3 | 0.61 | 0.38 | 1.11 | 0.74 | < 3 | 0.71 | 0.36 | 0.65 | 0.76 | 0.64
COc1c(O)cc2c3c1-c1ccccc1C[C@H]3N(C)CC2 | 15.4 | 37.9 | 82 | 19.7 | 14.5 | 90.5 | 70.6 | 0.65 | 0.53 | 1.1 | 0.72 | < 3 | 0.96 | 0.49 | 0.88 | 0.79 | 0.76
CN1CCc2ccccc2C1Cc1ccccc1 (configuration not stated) | 24.5 | 59.7 | 77 | 40.5 | 5 | 75.4 | 51.8 | – | – | – | – | – | – | – | – | – | –
COc1cc2c3c(c1O)-c1ccccc1C[C@H]3N(C)CC2 | -2.6 | 27.3 | 39.7 | 11.1 | 19.3 | – | 65.9 | – | – | – | – | – | – | – | – | – | –
COc1c(O)cc2c3c(cc4ccccc4c13)N(C)CC2 | 10.9 | 37.6 | 46 | 13.2 | 13.3 | 78.7 | 87.4 | – | – | – | – | – | – | – | – | – | –
c1ccc2c(c1)CCNC2 [1,2,3,4-TETRAHYDROISOQUINOLINE] | -12.6 | -54.2 | 46 | -41.5 | – | 26.1 | 2.8 | – | – | – | – | – | – | – | – | – | –
COc1c(O)cc2c3c1-c1ccccc1C[C@H]3NCC2 [ASIMILOBINE] | – | – | 46 | – | – | – | – | – | – | – | – | – | – | – | – | – | –
COc1c(O)cc2c3c1-c1ccccc1C[C@@H]3NCC2 [ASIMILOBINE] | 7.4 | 12.1 | – | -7.4 | > 100 | 36.2 | 39.7 | – | – | – | – | – | – | – | – | – | –
COc1cc2c3c(cc4ccccc4c3c1OC)N(C)CC2 [DEHYDRONUCIFERINE] | 14.5 | 11.8 | 77 | 4.8 | 85 | 78.4 | 8 | – | – | – | – | – | – | – | – | – | –
CN1CCc2ccccc2C1 | 10.6 | 9.4 | 82 | 9.7 | – | 15.9 | 16.5 | – | – | – | – | – | – | – | – | – | –

Source: ChEMBL document CHEMBL2311321, “Alkaloid constituents from flower buds and leaves of sacred lotus (Nelumbo nucifera, Nymphaeaceae) with melanogenesis inhibitory activity in B16 melanoma cells” (Bioorg Med Chem, 2013)
